ChEMBL document CHEMBL4184143 (J Med Chem, 2017)

Experiments:
[1] = biological target: T1, Bromodomain-containing protein 4 (Homo sapiens, UniProt O60885); test: Inhibition of FAM-labeled ZBA248 binding to recombinant human N-terminal His6-tagged BRD4 bromodomain 1 (44 to 168 residues) expressed in Rosetta2 DE3 cells after 30 mins by Flourescence polarization assay; assay type: biochemical
[2] = Half life in Sprague-Dawley rat at 25 mg/kg, po by LC/MS method; assay type: ADME, organism-based; conditions: in vivo
How it was run: (§1)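 Sprague Dawley rats were dosed iv at 5 mg/kg or orally at 25 mg/kg, with compound dissolved in 20% (v/v) PCP/70% (v/v) PBS vehicle. Blood was drawn by catheter at 0, 5, 15, 30 min and 1, 2, 4, 6, 8, 24 h and spun to plasma, which was stored at −80 °C. Plasma drug was quantified by a validated LC–MS/MS method, and parameters were derived noncompartmentally.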

[3] = Cmax in Sprague-Dawley rat at 25 mg/kg, po by LC/MS method; assay type: ADME, organism-based; design: dose 25 mg/kg, route oral; conditions: in vivo; how it was run: as §1
[4] = AUC (0 to t) in Sprague-Dawley rat at 25 mg/kg, po by LC/MS method; assay type: ADME, organism-based; conditions: in vivo; how it was run: as §1
[5] = Half life in Sprague-Dawley rat at 5 mg/kg, iv by LC/MS method; assay type: ADME, organism-based; conditions: in vivo
[6] = AUC (0 to t) in Sprague-Dawley rat at 5 mg/kg, iv by LC/MS method; assay type: ADME, organism-based; conditions: in vivo; how it was run: as §1
[7] = Clearance in Sprague-Dawley rat at 5 mg/kg, iv by LC/MS method; assay type: ADME, organism-based; conditions: in vivo
[8] = AUC (0 to t) in SCID mouse at 5 mg/kg, iv by LC/MS method; assay type: ADME, organism-based; conditions: in vivo
How it was run: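 Mouse plasma samples were stored at −80 °C. Drug levels were quantified by a validated LC–MS/MS method, and pharmacokinetic parameters were calculated by noncompartmental analysis.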

[9] = Cmax in SCID mouse at 25 mg/kg, po by LC/MS method; assay type: ADME, organism-based; design: dose 25 mg/kg, route oral; conditions: in vivo
[10] = Aqueous solubility of the compound in 5% DMSO/10% cremophor/85% saline; assay type: physicochemical; conditions: buffer
[11] = biological target: T2, Bromodomain-containing protein 2 (Homo sapiens, UniProt P25440); test: Binding affinity to human partial length BRD2 bromodomain 2 isoform 1 (349 to 460 residues) expressed in bacterial expression system by BROMOscan assay
T2 sequence (P25440 whole entry, the tested form may be a part, canonical isoform): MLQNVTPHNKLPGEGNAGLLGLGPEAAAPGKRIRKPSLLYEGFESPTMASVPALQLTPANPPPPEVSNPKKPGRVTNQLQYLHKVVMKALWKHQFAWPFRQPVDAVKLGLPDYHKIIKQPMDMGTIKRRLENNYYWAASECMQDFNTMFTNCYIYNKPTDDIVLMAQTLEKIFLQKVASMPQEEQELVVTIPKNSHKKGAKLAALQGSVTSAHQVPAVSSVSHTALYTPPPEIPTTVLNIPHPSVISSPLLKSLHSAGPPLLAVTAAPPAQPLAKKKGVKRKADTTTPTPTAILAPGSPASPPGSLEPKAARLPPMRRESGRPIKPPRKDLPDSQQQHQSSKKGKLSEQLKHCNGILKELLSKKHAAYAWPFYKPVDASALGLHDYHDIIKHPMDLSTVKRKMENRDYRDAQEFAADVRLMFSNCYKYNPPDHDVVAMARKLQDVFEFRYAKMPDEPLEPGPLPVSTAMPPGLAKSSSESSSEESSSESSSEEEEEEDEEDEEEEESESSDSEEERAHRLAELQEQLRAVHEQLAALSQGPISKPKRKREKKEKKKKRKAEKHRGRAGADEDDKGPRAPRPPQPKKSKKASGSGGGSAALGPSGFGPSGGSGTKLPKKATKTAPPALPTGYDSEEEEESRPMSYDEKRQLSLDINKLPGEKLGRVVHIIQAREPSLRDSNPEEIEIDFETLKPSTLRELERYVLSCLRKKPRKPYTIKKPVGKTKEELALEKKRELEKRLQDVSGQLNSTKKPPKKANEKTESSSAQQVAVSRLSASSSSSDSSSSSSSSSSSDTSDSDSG

[12] = biological target: T2, Bromodomain-containing protein 2; test: Binding affinity to human partial length BRD2 bromodomain 1/2 isoform 1 (K71 to D455 residues) by BROMOscan assay
[13] = biological target: Bromodomain-containing protein 3 (Homo sapiens, UniProt Q15059); test: Binding affinity to human partial length BRD3 bromodomain 2 (G306 to P416 residues) expressed in bacterial expression system by BROMOscan assay
[14] = biological target: T1, Bromodomain-containing protein 4; test: Binding affinity to human partial length BRD4 bromodomain 2 long isoform (K333 to E460 residues) expressed in bacterial expression system by BROMOscan assay
[15] = biological target: T3, Bromodomain testis-specific protein (Homo sapiens, UniProt Q58F21); test: Binding affinity to human partial length BRDT bromodomain 1 isoform b (N21 to E137 residues) expressed in bacterial expression system by BROMOscan assay
[16] = biological target: T3, Bromodomain testis-specific protein; test: Binding affinity to human partial length BRDT bromodomain 2 isoform b (K250 to E382 residues) expressed in bacterial expression system by BROMOscan assay
[17] = biological target: T3, Bromodomain testis-specific protein; test: Binding affinity to human partial length BRDT bromodomain 1/2 isoform b (K250 to E382 residues) expressed in bacterial expression system by BROMOscan assay
[18] = biological target: Histone acetyltransferase p300 (Homo sapiens, UniProt Q09472); test: Binding affinity to human partial length EP300 (A1040 to G1161 residues) expressed in bacterial expression system by BROMOscan assay
[19] = biological target: Bromodomain-containing protein 1 (Homo sapiens, UniProt O95696); test: Binding affinity to human partial length BRD1 (E556 to A688 residues) expressed in bacterial expression system by BROMOscan assay
[20] = biological target: Bromodomain and PHD finger-containing protein 3 (Homo sapiens, UniProt Q9ULD4); test: Binding affinity to human partial length BRPF3 (E588 to G701 residues) expressed in bacterial expression system by BROMOscan assay
Bromodomain and PHD finger-containing protein 3, sequence (Q9ULD4 whole entry, the tested form may be a part): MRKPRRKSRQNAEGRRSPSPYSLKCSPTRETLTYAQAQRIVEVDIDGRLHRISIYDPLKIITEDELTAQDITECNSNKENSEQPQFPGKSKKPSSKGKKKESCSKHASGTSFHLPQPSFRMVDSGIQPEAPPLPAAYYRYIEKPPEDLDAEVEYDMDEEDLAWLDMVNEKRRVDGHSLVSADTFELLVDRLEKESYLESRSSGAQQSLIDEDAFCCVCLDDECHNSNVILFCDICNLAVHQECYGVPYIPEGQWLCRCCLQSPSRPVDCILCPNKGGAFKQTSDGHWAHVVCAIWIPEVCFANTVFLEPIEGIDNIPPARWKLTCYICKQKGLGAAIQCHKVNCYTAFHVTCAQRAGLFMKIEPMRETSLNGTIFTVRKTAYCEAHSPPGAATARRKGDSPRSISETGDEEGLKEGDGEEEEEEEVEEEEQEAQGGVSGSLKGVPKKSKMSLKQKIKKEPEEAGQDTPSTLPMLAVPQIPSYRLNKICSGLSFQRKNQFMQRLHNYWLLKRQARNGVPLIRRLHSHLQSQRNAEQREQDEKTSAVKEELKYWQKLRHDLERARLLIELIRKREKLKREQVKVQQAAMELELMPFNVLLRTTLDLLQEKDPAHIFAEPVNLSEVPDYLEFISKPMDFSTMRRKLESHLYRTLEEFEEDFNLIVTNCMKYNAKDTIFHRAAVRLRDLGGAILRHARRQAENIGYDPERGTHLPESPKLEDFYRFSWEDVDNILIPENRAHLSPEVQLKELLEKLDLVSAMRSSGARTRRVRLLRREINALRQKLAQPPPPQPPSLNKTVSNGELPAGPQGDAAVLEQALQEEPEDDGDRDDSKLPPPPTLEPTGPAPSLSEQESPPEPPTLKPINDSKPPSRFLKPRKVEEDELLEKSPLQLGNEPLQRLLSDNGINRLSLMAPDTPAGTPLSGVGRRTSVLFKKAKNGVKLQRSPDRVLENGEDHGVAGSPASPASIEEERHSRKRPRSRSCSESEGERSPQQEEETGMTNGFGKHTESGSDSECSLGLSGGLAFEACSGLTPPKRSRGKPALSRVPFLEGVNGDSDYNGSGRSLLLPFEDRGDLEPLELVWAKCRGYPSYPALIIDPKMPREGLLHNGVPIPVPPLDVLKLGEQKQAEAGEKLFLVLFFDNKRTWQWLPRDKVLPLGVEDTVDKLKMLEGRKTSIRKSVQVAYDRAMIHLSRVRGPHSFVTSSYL

[21] = biological target: Histone acetyltransferase KAT2A (Homo sapiens, UniProt Q92830); test: Binding affinity to human partial length GCN5L2 (E726 to K837 residues) expressed in bacterial expression system by BROMOscan assay
Histone acetyltransferase KAT2A, sequence (Q92830 whole entry, the tested form may be a part): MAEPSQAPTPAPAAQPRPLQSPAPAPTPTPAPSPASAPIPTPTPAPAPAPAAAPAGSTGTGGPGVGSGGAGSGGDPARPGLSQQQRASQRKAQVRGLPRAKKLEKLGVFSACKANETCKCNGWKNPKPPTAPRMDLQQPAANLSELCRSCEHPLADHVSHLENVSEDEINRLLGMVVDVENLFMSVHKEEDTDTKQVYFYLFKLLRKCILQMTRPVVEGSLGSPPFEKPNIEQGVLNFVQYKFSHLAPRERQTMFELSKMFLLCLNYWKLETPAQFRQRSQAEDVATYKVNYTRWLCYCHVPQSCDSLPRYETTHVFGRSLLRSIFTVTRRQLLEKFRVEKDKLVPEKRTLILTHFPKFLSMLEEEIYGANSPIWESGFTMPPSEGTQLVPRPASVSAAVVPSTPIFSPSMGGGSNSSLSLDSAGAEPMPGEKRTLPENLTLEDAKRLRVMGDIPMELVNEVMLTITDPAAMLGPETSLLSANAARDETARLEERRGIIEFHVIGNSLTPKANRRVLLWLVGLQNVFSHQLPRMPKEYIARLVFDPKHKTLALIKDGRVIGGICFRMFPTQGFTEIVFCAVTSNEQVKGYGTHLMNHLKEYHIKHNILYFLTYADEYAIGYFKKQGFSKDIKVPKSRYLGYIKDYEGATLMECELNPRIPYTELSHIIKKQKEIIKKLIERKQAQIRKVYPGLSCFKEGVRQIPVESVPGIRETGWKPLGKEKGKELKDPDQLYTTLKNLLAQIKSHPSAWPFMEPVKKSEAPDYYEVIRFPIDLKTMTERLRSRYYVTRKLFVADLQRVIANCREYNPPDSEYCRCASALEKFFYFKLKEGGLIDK

Protein polybromo-1 [22] = biological target: T4, Protein polybromo-1 (Homo sapiens, UniProt Q86U86); test: Binding affinity to human partial length PBRM1 bromodomain 2 (S178 to E291 residues) expressed in bacterial expression system by BROMOscan assay
T4 sequence (Q86U86 whole entry, the tested form may be a part): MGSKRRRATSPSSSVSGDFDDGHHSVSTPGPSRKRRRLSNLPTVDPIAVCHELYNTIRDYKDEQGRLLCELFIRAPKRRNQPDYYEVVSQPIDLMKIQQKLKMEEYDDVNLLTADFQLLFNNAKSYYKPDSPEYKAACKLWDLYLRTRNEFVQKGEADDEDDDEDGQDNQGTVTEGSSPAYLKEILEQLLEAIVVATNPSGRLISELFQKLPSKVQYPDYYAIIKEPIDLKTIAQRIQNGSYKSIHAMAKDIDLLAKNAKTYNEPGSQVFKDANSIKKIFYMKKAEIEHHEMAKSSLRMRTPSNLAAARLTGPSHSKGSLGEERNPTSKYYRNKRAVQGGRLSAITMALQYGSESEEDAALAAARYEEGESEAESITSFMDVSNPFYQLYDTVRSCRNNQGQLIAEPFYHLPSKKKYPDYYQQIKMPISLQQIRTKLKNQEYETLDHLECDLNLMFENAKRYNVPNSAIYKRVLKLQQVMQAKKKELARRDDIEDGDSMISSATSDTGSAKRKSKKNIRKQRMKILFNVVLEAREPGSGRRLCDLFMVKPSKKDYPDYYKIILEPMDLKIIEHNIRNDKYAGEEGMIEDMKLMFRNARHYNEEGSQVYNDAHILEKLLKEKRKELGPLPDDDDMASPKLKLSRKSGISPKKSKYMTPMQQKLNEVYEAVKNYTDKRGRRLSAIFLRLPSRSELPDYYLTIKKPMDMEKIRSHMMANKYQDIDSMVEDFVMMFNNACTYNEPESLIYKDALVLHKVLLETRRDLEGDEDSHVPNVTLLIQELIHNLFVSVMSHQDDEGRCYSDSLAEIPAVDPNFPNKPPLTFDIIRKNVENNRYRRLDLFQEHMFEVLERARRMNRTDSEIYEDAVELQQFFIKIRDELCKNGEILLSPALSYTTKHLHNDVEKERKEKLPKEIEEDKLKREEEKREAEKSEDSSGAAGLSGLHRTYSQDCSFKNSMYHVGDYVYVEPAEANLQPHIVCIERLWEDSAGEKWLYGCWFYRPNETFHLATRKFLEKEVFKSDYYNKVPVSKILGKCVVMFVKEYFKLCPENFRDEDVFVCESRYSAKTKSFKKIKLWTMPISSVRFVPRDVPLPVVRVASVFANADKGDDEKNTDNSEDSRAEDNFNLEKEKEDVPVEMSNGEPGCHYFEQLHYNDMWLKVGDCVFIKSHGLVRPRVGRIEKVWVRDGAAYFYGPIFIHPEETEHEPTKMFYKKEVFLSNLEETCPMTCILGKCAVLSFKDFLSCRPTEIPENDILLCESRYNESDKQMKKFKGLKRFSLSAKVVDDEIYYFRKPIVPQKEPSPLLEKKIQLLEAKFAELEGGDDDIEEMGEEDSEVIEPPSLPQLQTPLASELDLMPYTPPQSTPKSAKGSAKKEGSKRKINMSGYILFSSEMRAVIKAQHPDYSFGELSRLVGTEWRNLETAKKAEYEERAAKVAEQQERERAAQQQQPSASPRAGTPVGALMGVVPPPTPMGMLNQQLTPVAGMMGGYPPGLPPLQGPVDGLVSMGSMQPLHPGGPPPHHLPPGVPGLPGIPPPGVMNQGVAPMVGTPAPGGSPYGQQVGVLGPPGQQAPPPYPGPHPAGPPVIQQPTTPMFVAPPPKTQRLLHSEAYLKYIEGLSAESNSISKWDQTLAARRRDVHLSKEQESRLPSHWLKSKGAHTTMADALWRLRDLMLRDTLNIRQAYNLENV

Protein polybromo-1 [23] = biological target: T4, Protein polybromo-1; test: Binding affinity to human partial length PBRM1 bromodomain 5 (S645 to D766 residues) expressed in bacterial expression system by BROMOscan assay
[24] = biological target: SWI/SNF-related matrix-associated actin-dependent regulator of chromatin subfamily A member 2 (Homo sapiens, UniProt P51531); test: Binding affinity to human partial length SMARCA2 (S1377 to Q1486 residues) expressed in bacterial expression system by BROMOscan assay
[25] = biological target: SWI/SNF-related matrix-associated actin-dependent regulator of chromatin subfamily A member 4 (Homo sapiens, UniProt P51532); test: Binding affinity to human partial length SMARCA4 (A1448 to S1575 residues) expressed in bacterial expression system by BROMOscan assay
[26] = biological target: Transcription intermediary factor 1-alpha (Homo sapiens, UniProt O15164); test: Binding affinity to human partial length TRIM24 expressed in bacterial expression system by BROMOscan assay
[27] = biological target: Bromodomain adjacent to zinc finger domain protein 2A (Homo sapiens, UniProt Q9UIF9); test: Binding affinity to human partial length BAZ2A (M1792 to L1905 residues) expressed in bacterial expression system by BROMOscan assay
SUM-159-PT = test: Cytotoxicity against human SUM159PT cells assessed as cell growth inhibition after 4 days by WST-8 assay; assay type: functional, cell-based; conditions: 96 h
How it was run: (§2)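 Breast cancer cells were seeded at 3,000 cells/well, treated with serially diluted compound in medium and cultured for 4 days. Growth was read by WST-8 (10% v/v final, 1–3 h) at 450 nm. Readings were normalized to DMSO-treated cells, and IC50 was obtained by nonlinear regression.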

HCC1937 = test: Cytotoxicity against human HCC1937 cells assessed as cell growth inhibition after 4 days by WST-8 assay; assay type: functional, cell-based; conditions: HCC1937, 96 h; how it was run: as §2
Mus musculus = test: Toxicity in SCID mouse implanted with human MDA-MB-231 cells at 40 mg/kg, po qd measured 2 to 3 times weekly during treatment and weekly post dose; assay type: organism-based; conditions: in vivo
How it was run: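 At ~100 mm3, mice were randomized to treatment or vehicle control. Tumors were measured by electronic calipers. Animals were checked daily for signs of toxicity and weighed 2–3 times weekly on treatment, then at least weekly afterwards.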

MV4-11 = test: Induction of apoptosis in human MV4-11 cells assessed as upregulation of cleaved PARP protein level after 24 hrs by Western blot method; assay type: functional, cell-based
How it was run: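 MV4;11 cells were exposed to compound for 24 h and lysed in RIPA buffer with protease inhibitors. Lysates were separated on 4–20% SDS-PAGE, blotted to PVDF and probed for PARP, cleaved PARP and p21, with β-actin as loading control.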

`COc1cc2c(cc1-c1c(C)noc1C)[nH]c1nc(C)nc(-c3ccnc4ccccc34)c12` gave an IC50 [1] of 28.2 nM, a Ki [1] of 8.2 nM and a half-life [2] of 2.9 h. The Cmax [3] was 7330 ng/mL, the AUC(0-t) [4] was 29500 ng·h/mL and the half-life [5] was 2.4 h. The AUC(0-t) [6] was 6340 ng·h/mL, the clearance [7] was 13.2 mL/min/kg and the AUC(0-t) [8] was 3690 ng·h/mL. For the same compound, the Cmax [9] was 983 ng/mL, the solubility [10] was “Soluble” and the Kd [11] was 0.9 nM. The Kd [12] was 1.1 nM, the Kd [13] was 0.69 nM and the Kd [14] was 2 nM. It also gave a Kd [15] of 15 nM, a Kd [16] of 5.5 nM and a Kd [17] of 9.7 nM. It also gave a Kd [18] of 550 nM, a Kd [19] of over 4000 nM and a Kd [20] of over 4000 nM. For the same compound, the Kd [21] was over 4000 nM, the Kd (Protein polybromo-1 [22]) was over 4000 nM and the Kd (Protein polybromo-1 [23]) was over 4000 nM. The Kd [24] was over 4000 nM, the Kd [25] was over 4000 nM and the Kd [26] was over 4000 nM. It also gave a Kd [27] of over 4000 nM, an IC50 (SUM-159-PT) of over 2000 nM and an IC50 (HCC1937) of over 2000 nM. For the same compound, the Activity (Mus musculus) was “Non-Toxic” and the Activity (MV4-11) was “Dose-dependent effect”.
